From PubChem BioAssay
UPR XBP1 act – adaptive UPR (XBP1) activation; AID 463104; 330,000 tested, 0.33% active; CHO-XBP1 luciferase reporter, IRE1-XBP1 UPR activation, luminescence; percent of tunicamycin response, DMSO as zero; activation, % at 20 µM;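 active = versus positive control, 20 µM dose yields 30% or more activation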
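Material: CHO cell line with stable XBP1 luciferase reporter; buffer or medium: F12 medium containing 10% fetal bovine serum; compound: single point, 20 µM final compound, 1% DMSO; incubation: 6 h treatment, 37 °C; measured by: glow luminescence from Steady-Glo reagent; evaluation: activation, % of tunicamycin; control set: tunicamycin high, DMSO low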
CHOP inhibitor – inhibitors of CHOP induction in ER stress response; CHO-K1 CHOP-promoter luciferase, tunicamycin-induced, 15-18 h; inhibition, % at 10 µM; 220,000 tested, 3.8% active; AID 2732;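 active = compounds that reduced the stress-induced luciferase reporter signal by more than about 70% of percent inhibition, limit read from the data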
GRIN3A LBD mod – modulators (binders) of human NR3A ligand-binding domain; NR3A LBD differential scanning fluorimetry, Tm shift; 0% = protein alone, 100% = glycine-bound protein; Tm shift relative to glycine control, % at 25 µM; 340,000 tested, 2.5% active;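 active = melting temperature shift of at least 10% of the positive control shift, at one fixed dose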
MPTP inh – permeability transition pore inhibition; AID 602449; inhibition, % at 10 µM; 360,000 tested, 1.4% active; isolated mouse mitochondria, Ca2+ swelling absorbance, 30 min;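 active = inhibition of 50% or more, scaled per plate between neutral and stimulator controls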
UPR CHOP act – apoptotic UPR (CHOP) activation. CHO-CHOP luciferase reporter, luminescence; percent of tunicamycin response over DMSO baseline. activation, % at 10 µM. 330,000 tested, 0.34% active. AID 449763;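 active = at 10 µM dose, activation of 40% or more, normalized to positive control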
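System: CHO-CHOP luciferase reporter cell line; amount: 500 cells/well; buffer or medium: F12 medium containing 10% fetal bovine serum; incubation: 6 h compound exposure at 37 °C after overnight seeding; measured by: luciferase luminescence after 10 min with Steady-Glo reagent; evaluation: % reporter activation, DMSO baseline versus tunicamycin full activation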
aDG glyco act – increases alpha dystroglycan glycosylation. activation, % at 10 µM. Pro5-aDG cells, alpha-DG glycosylation AlphaScreen (IIH6); 0% Pro5, 100% B10-LARGE cell signal. 360,000 tested, 0.22% active;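 active = activation of at least 8% versus controls, or a plate z-score of at least 8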;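 note: Pro5 are CHO cells carrying HIG-tagged alpha-DG that lacks glycosylation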
Of the large screens only hits and unclear results are named; the others gave an inactive call. This is a sample that favours compounds with a hit; in the whole collection about 5.6% have one here.

Cc1cccn2c(=O)c3cc(C#N)c(=O)n(Cc4cccnc4)c3nc12	GRIN3A LBD mod 18.8 (no result: UPR XBP1 act, CHOP inhibitor, UPR CHOP act)
COc1cc2c(cc1[N+](=O)[O-])-c1ccc([N+](=O)[O-])cc1C2=NNC(N)=S	none (no result: UPR XBP1 act, CHOP inhibitor, GRIN3A LBD mod, UPR CHOP act)
CC1CCCCN1C(=O)CN1C(=O)c2ccccc2S1(=O)=O (centres undefined)	none (no result: CHOP inhibitor)
COc1ccc(C(C(=O)NC(C)(C)C)N(C(=O)CCC(=O)Nc2cc(C)on2)c2c(C)cccc2C)cc1 (centres undefined)	none (no result: CHOP inhibitor)
CNC(=O)[C@H]1O[C@@H](n2cnc3c(N)ncnc32)C(O)[C@H]1O (some centres undefined)	none (no result: UPR XBP1 act, GRIN3A LBD mod, MPTP inh, UPR CHOP act, aDG glyco act)
O=C(Nc1cccc(-c2cscn2)c1)C1CCN(Cc2ccccn2)CC1	none (no result: CHOP inhibitor)
COc1ccccc1C=CC(=O)C=Cc1ccccc1OC	none (no result: UPR XBP1 act, CHOP inhibitor, UPR CHOP act)
Cc1ccc2nc(SCC(=O)c3ccc(Cl)s3)[nH]c2c1	CHOP inhibitor 70.7
O=C(CCCOc1ccccc1)Nc1ccc(Cl)cn1	CHOP inhibitor 72
CCn1c(=NC(=O)c2ccc(S(=O)(=O)N(C)C)cc2)sc2cccc(OC)c21	GRIN3A LBD mod 10
COC(=O)C(Cc1ccc(O)cc1)N1Cc2ccccc2C1=O (centres undefined)	none (no result: CHOP inhibitor)
O=C(Nc1ccccn1)c1ccc2nc(-c3ccccc3)c(-c3ccccc3)nc2c1	none (no result: GRIN3A LBD mod, MPTP inh, aDG glyco act)
O=C(c1ccc(Cl)cc1)N1CCC(O)(CSc2ccc(Cl)cc2)CC1	CHOP inhibitor 72
COc1ccc(-n2ncc(C(C)NS(=O)(=O)c3ccc(C)s3)c2C)cc1 (centres undefined)	none (no result: CHOP inhibitor)
COc1ccc(S(=O)(=O)N2CCOC2CNC(=O)C(=O)NCc2ccccn2)cc1OC (centres undefined)	none (no result: UPR XBP1 act, CHOP inhibitor, GRIN3A LBD mod, UPR CHOP act)
O=C(Nc1ccc(Cl)c(Cl)c1)c1ccc(Cl)c(Cl)c1	GRIN3A LBD mod 42
C/C(=N\NC(=O)c1cccc([N+](=O)[O-])c1)c1ccncc1	none
COc1ccc(CN(Cc2ccc(C(=O)O)cc2)C(=S)Nc2cccc(C)c2)cc1OC	GRIN3A LBD mod 12.2
COC(=O)C(Cc1ccc(OC(=O)c2ccc(C)cc2)cc1)N1Cc2ccccc2C1=O (centres undefined)	GRIN3A LBD mod 14.0
COc1ccc2oc(=O)c(C(=O)n3ccc(C)n3)cc2c1	none
CCOC(=O)N1CCN(Cc2nc(N)nc(Nc3ccc(OC)cc3)n2)CC1	none
O=C(O)Cc1c[nH]c2ccccc12	none (no result: CHOP inhibitor)
CCSc1nc(=S)cc(C)[nH]1	GRIN3A LBD mod 10 (no result: UPR XBP1 act, UPR CHOP act)
CCCN(CCC)c1nc(-c2ccccn2)nc2ccccc12	UPR CHOP act 69.2 (no result: CHOP inhibitor)
c1ccc(-c2cn3nc4c(nc3n2)CCCC4)cc1	none
CC(CN1CCCC1)OC(=O)c1ccc(Br)cc1 (centres undefined)	none (no result: CHOP inhibitor)
O=C(Nc1ccc(S(=O)(=O)Nc2cnc3ccccc3n2)cc1)c1ccc(Cl)c([N+](=O)[O-])c1	GRIN3A LBD mod 24.3 (no result: CHOP inhibitor)
Cc1cccc(C)c1NC(=O)CSc1ncnc2[nH]ncc12	none (no result: CHOP inhibitor)
CC(=O)c1sc(N/N=C/c2cccc(O)c2)nc1C	GRIN3A LBD mod 14
CC12CCC(=O)N1C(C(=O)Nc1cc(Cl)ccc1N1CCOCC1)CS2 (centres undefined)	none (no result: CHOP inhibitor)
CCSC1=NCCN1C(=O)C(C)(C)Oc1ccc(Cl)cc1	none
O=C(Nc1cccc(C(F)(F)F)c1)c1cc2c(s1)-c1ccccc1OC2	GRIN3A LBD mod 37
CC1(C)Cc2c(cnn2-c2ccccc2)-c2c1c1ccccc1n2CC(O)CBr (centres undefined)	CHOP inhibitor 95
CCCCN(CCCC)Cc1cc2ccccc2c2c1COC2	CHOP inhibitor 76.3
c1ccc(-c2nc(NCc3cccs3)c3ccccc3n2)cc1	GRIN3A LBD mod 18 (no result: CHOP inhibitor)
O=C(c1ccc(C23CC4CC(CC(C4)C2)C3)o1)N1CCOCC1	CHOP inhibitor 77
COc1ccc(CC(=O)Nc2ccc(S(=O)(=O)N3CCN(C)CC3)cc2)cc1	none (no result: CHOP inhibitor)
Cc1cc2nc(-c3ccccc3O)[nH]c2cc1C	GRIN3A LBD mod 27 (no result: UPR XBP1 act, CHOP inhibitor, UPR CHOP act)
Cc1[nH]nc(-c2ccc(O)cc2O)c1-c1ccc(Cl)cc1	GRIN3A LBD mod 23
